Consider three molecules from ChEMBL document CHEMBL3244367, “Synthesis and determination of antiviral activity of the 2'(3')-O-methyl derivatives of ribavirin (1-beta-D-ribofuranosyl-1,2,4-triazole-3-carboxamide)” (1977).

The test system of one assay is Coxsackievirus B4. As to the kind of experiment: Antiviral activity against Coxsackievirus B4 infected in human HeLa cells assessed as inhibition of virus-induced cytopathogenicity treated immediately after virus adsorption measured 2 days after virus infection. It counts as functional. The settings on record: Enterovirus B, 48 h. Background: Cytopathic effects are the visible damage that an infection or toxin causes in cultured cells.

The next assay concerns Poliovirus 1. Description: Antiviral activity against Poliovirus type 1 infected in human HeLa cells assessed as inhibition of virus-induced cytopathogenicity treated immediately after virus adsorption measured 2 days after virus infection. The class given is functional. The settings on record: Enterovirus C, 48 h.
For a further assay, the system named is Human alphaherpesvirus 1. As to the kind of experiment: Antiviral activity against Herpes simplex virus 1 infected in primary rabbit kidney cells assessed as inhibition of virus-induced cytopathogenicity treated immediately after virus adsorption measured 3 days after virus infection. The settings on record: Human alphaherpesvirus 1, 72 h. It counts as functional. The essentials:
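Compound added right after virus adsorption; 100 CCID50 virus per culture. Cytopathogenicity was scored once complete in untreated infected controls. The value is the concentration giving 50% inhibition of viral cytopathogenicity.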

The test system of a further assay is kidney. As to the kind of experiment: Inhibition of DNA synthesis in primary rabbit kidney cells assessed as inhibition of [3H]thymidine incorporation into DNA at 100 ug/mL. The class given is functional, cell-based. Particulars: Oryctolagus cuniculus. The essentials: (§1)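 Host-cell DNA synthesis in primary rabbit kidney cells, measured as [methyl-3H]thymidine incorporation into DNA. ID50 is the dose inhibiting thymidine incorporation by 50%. The highest concentration tested was 100 μg/mL.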
In general terms: Incorporation of labelled thymidine or its analogues reports DNA synthesis.

The subject of assay [1] is Vesicular stomatitis virus. Description: Antiviral activity against Vesicular stomatitis virus infected in primary rabbit kidney cells assessed as inhibition of virus-induced cytopathogenicity treated immediately after virus adsorption measured 2 days after virus infection. Particulars: 48 h. It counts as functional.
Assay [2] in a line: Inhibition of DNA synthesis in primary rabbit kidney cells assessed as inhibition of [3H]thymidine incorporation into DNA. The class given is functional. The settings on record: Oryctolagus cuniculus, read-out: ID50 (the source's name). The essentials:
as §1

Structures are written as SMILES. ≈ marks a conversion by molar mass, not a printed value. Calls of active or inactive are those of the source. The rule behind the calls is not given here.

Take `CO[C@@H]1[C@H](O)[C@@H](CO)O[C@H]1n1cnc(C(N)=O)n1`: the MIC50 (in the assay with Coxsackievirus B4; in the assay with Poliovirus 1; with Human alphaherpesvirus 1; in assay [1]) was > 200 µg/mL in each case. Besides, the inhibition entry in the assay with kidney was “inactive”.

In the case of `NC(=O)c1ncn([C@@H]2O[C@H](CO)[C@@H](O)[C@H]2O)n1` [RIBAVIRIN], the MIC50 with Coxsackievirus B4 amounted to 40 µg/mL (≈ 164 µM); with Poliovirus 1, 40 µg/mL (≈ 164 µM); with Human alphaherpesvirus 1, 20 µg/mL (≈ 81.9 µM); in assay [1], 70 µg/mL (≈ 287 µM). The IC50 in assay [2] came out at 20 µg/mL (≈ 81.9 µM).

For `CO[C@H]1[C@@H](O)[C@H](n2cnc(C(N)=O)n2)O[C@@H]1CO`, the MIC50 (in the assay on Coxsackievirus B4; in the assay with Poliovirus 1; in the assay on Human alphaherpesvirus 1; in assay [1]) was > 200 µg/mL throughout. The inhibition entry with kidney was “inactive”.
